CHOP UPR activ – apoptotic UPR (CHOP) activation | activation, % at 10 µM | AID 449763 | 330,000 tested, 0.34% active | CHO-CHOP luciferase reporter, luminescence; percent of tunicamycin response over DMSO baseline;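 active = at 10 µM dose, activation of 40% or more, normalized to positive control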;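 also: 100% = tunicamycin at 10 µg/mL and 0% = DMSO alone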
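Evaluation: % reporter activation, DMSO baseline versus tunicamycin full activation; System: CHO-CHOP luciferase reporter cell line; Input: 500 cells/well; Incubation: 6 h compound treatment, 37 °C; Measured by: Steady-Glo luciferase luminescence; Dosing: one dose, 10 µM in 0.5% DMSO; Buffer or medium: F12 medium, 10% FBS; Benchmarks: positive tunicamycin 10 µg/mL, negative DMSO alone.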
B2AR ag – activates human beta-2 adrenergic receptor causing internalization; P07550; Am2.2-beta2AR cells, FAP receptor internalization, flow cytometry; response, % (test concentration not listed); 340,000 tested, 0.43% active;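 active = response above a set limit, near 3 SD of response in nonfluorescent compounds, cut at about 42% in these data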
p-CIP stab down – p/CIP protein destabilization | Q05BA5 | F442A p/CIP-EGFP cells, EGFP fluorescence, 16 h | decrease of EGFP signal, % at 10 µM | 290,000 tested, 0.01% active | AID 1984;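 active = EGFP signal decrease of at least 30% at 10 µM or well 3 SD below plate mean, unless failing retest; inactive = the rest, including hits failing retest or dose response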
Dynein transport – dynein cargo transport inhibition. 3617.4 mouse cells, GR-EGFP nuclear translocation imaging; test concentration mostly 20 µM; stimulated with dexamethasone, 1 µM; active compounds read low. AID 1381. 220,000 tested, 0.47% active. z-score, hits read low;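 active = plate z-score of nuclear minus cytoplasmic receptor signal below a set negative limit, without overly bright fluorescence or cell loss, cut at about -3.5 in these data, passing the limit was not always enough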;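 also: z-score of nuclear minus cytoplasmic ring GR-EGFP intensity difference per well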
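medium = tetracycline-free induction medium containing charcoal-stripped FBS | also added = 1.0 µM final dexamethasone stimulus | schedule = 48 h induction, 1 h compound, 30 min dex at 37 °C | technique = fixed, Hoechst-stained cells imaged at 10x for EGFP | measure = GR-EGFP nuclear translocation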
XBP1 UPR activ – activators of adaptive arm of unfolded protein response (XBP1) | CHO-XBP1 luciferase reporter, IRE1-XBP1 UPR activation, luminescence; percent of tunicamycin response, DMSO as zero | activation, % at 20 µM | 330,000 tested, 0.33% active | AID 463104;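 active = versus positive control, 20 µM dose yields 30% or more activation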;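 also: 100% = tunicamycin at 10 µg/mL and 0% = DMSO only wells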
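Assay system: IRE1-XBP1 luciferase reporter CHO line. Input: 1000 cells/well. Buffer or medium: F12 with 10% serum. Doses: 20 µM, 1% DMSO. Times: overnight seeding at 37 °C, 6 h compound treatment at 37 °C. Technique: Steady-Glo luciferase glow luminescence, 10 min after reagent addition.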
CHOP inh – CHOP inhibition in unfolded protein response; inhibition, % at 10 µM; 220,000 tested, 3.8% active; CHO-K1 CHOP-promoter luciferase, tunicamycin-induced, 15-18 h;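 active = compounds that reduced the stress-induced luciferase reporter signal by more than about 70% of percent inhibition, limit read from the data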;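 also: 0% = tunicamycin plus vehicle and 100% = wells without tunicamycin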
* = called active by the depositor; nt = no result shown. The sample as a whole holds a higher share of hits than the screen did.

SMILES	CHOP UPR activ	B2AR ag	p-CIP stab down	Dynein transport	XBP1 UPR activ	CHOP inh
CC(NC(=O)COc1ccc(Br)cc1)C1CCCO1 (stereo unspecified)	0	-1	9	nt	-3	nt
O=C(c1cn(-c2ccccc2)nc1-c1ccc(F)cc1)N1CCCCC1	-2	-25	4	-0.77	0	23
Cc1[nH]nc(N2CCCCC2)c1[N+](=O)[O-]	0	8	-5	-0.76	0	-6
Nc1c(-c2ccc(Cl)cc2)cnn1-c1cccc([N+](=O)[O-])c1	5	-4	-14	0.13	2	78*
CC(C)CC(=O)NC(=S)NCCc1ccccc1	4	-4	-1	0.84	-1	57
COc1cccc(-n2c(SCC(=O)N3CCCCC3)nc3c([nH]c4ccccc43)c2=O)c1	3	-3	-3	-0.28	9	71*
O=C(N/N=C/c1cc(Cl)ccc1O)C(=O)Nc1ccccc1OC(F)(F)C(F)F	nt	15	-15	-0.7	nt	78*
CCc1cccc(C)c1NC(=S)NCc1ccc2[nH]c(C)cc2c1	1	17	-2	-0.31	-1	22
O=C1C2ON(c3ccc(Cl)cc3)C(c3ccco3)C2C(=O)N1c1ccccc1 (stereo unspecified)	0	6	6	-0.7	0	74*
O=C(c1ccc(COc2ccccc2Br)o1)N1N=C(C(F)F)CC1(O)C(F)F (stereo unspecified)	1	5	1	-0.43	-2	89*
CCOc1ccc(S(=O)(=O)N2CCN(Cc3ccco3)CC2)cc1	1	-6	15	nt	-8	nt
COc1ccc(/C=C/c2nc3ccccc3n2C)cc1	-10	-11	4	0.032	-6	81*
Cc1cccc(N=N/C(=C\O)C(=O)c2ccc(Br)cc2)c1	21	2	-8	-0.95	7	-34
CN1CCc2c(sc3c2C(=O)NC(c2cn(Cc4ccccc4)c4ccccc24)N3)C1 (stereo unspecified)	0	-175	-16	9.2	4	79*
O=C(C(=Cc1ccccc1)CN1CCCCC1)c1ccccc1	nt	49*	nt	nt	nt	nt
O=c1[nH]c(CN2CCc3ccccc32)nc2scc(-c3cccs3)c12	1	6	-1	-0.45	-2	88*
COc1ccc(N=Nc2nc3cc(Br)c(Br)cc3n2C)c(OC)c1	nt	9	-23	-1.4	nt	27
CCn1c(O)c(N=NC(=O)c2cccnc2)c2cc(Br)ccc21	0	0	-4	-0.47	3	12
CCCCN(Cc1ccccc1)c1ncnc2nc[nH]c12	5	2	-17	1.7	0	75*
NS(=O)(=O)c1ccc(NC(=S)NC2CC2)cc1	0	-7	-13	0.86	6	5
COc1ccc(N2CCN(C(c3cccs3)C(C)NC(=O)C(=O)N3CCCCC3)CC2)cc1 (stereo unspecified)	2	70*	-12	nt	-7	nt
CCOC(=O)c1c(NC(=O)Cn2cnc([N+](=O)[O-])n2)sc2c1CCCC2	-1	2	4	-0.081	-1	75*
CCCn1c(SCC(=O)N2N=C3/C(=C/c4ccc(OC)cc4)CCCC3C2c2ccc(OC)cc2)n[nH]c1=O (stereo unspecified)	0	-2	3	-0.37	1	71*
CCCc1nc2oc3c(OC)ncnc3c2c2c1COC(C)(C)C2	1	-13	2	0.19	1	82*
c1csc(C(c2nnnn2C2CCCCC2)N2CCCC3(CCCCC3)C2)c1 (stereo unspecified)	7	30	-9	-0.72	3	82*
SMILES	CHOP UPR activ	B2AR ag	p-CIP stab down	Dynein transport	XBP1 UPR activ	CHOP inh
CC(=O)N1c2ccccc2C(C)CC12CCCCC2 (stereo unspecified)	-1	-11	4	-0.12	-2	85*
COC(=O)c1c(NC(=S)Nc2ccccc2Cl)sc(C)c1C	-1	-3	6	-0.54	1	89*
Cc1ccc(-c2csc3ncnc(SCC(=O)Nc4nnc(C)s4)c23)cc1	0	-2	-14	-0.17	-3	74*
COC(=O)[C@]1(Cc2ccccc2)N[C@H](c2ccc(-c3ccc(Cl)c(Cl)c3)cc2)[C@@H]2C(=O)N(C)C(=O)[C@@H]21	2	-2	nt	nt	-1	nt
Cc1cc(C)cc(NC(=O)/C=C/c2ccc([N+](=O)[O-])s2)c1	nt	0	-19	0.86	nt	-21
Cc1nc(C(F)(F)F)nc(Nc2ccc(Br)cc2)c1C#N	-1	-6	-3	0.098	1	82*
CSc1nc2c(c(=O)[nH]c(=O)n2C)n1CCCc1ccccc1	-2	4	-6	nt	2	nt
COc1ccc(OC)c(NC(=O)C(CC(=O)O)NCc2ccco2)c1 (stereo unspecified)	0	0	-4	-0.21	-1	2
CCOc1ccccc1-c1nc(C(N)=O)c2[nH]c(=O)n(-c3cccc(C)c3)c2n1	1	-2	-9	1.7	-1	-2
CC(C)c1ccc(-c2nc3ccccc3s2)cc1	-9	-4	-6	0.96	-7	93*
S=C(c1ccc(-c2cc(Cl)ccc2Cl)o1)N1CCOCC1	0	-17	0	-0.74	1	70*
Cc1nn(Cc2ccc(F)cc2)c2sc(C(=O)Nc3nccs3)cc12	1	-17	-8	-0.34	-1	93*
Cc1ccc(NC(=O)c2ccc(-c3nn(C)c(=O)c4ccccc34)cc2)cc1	-1	16	4	-0.71	0	74*
COc1cccc(OC)c1OCCCN1CCC(Cc2ccccc2)CC1	-1	-4	-7	nt	-3	nt
CCOC(=O)COc1cccc(C2NC(=O)c3ccccc3O2)c1 (stereo unspecified)	0	27	3	nt	-5	nt
BrC(/C=N/Nc1nc(N2CCOCC2)nc(N2CCOCC2)n1)=C/c1ccccc1	-4	-7	-29	1.5	-2	82*
CCOC(=O)/C=C1\SCC(=O)N1CC(O)CN1C(=O)CS/C1=C/C(=O)OCC (stereo unspecified)	nt	-4	nt	nt	nt	nt
CCOC(=O)c1nc2sc3c(c2c(=O)[nH]1)CCC(C)C3 (stereo unspecified)	0	56*	0	1	2	54
CCOc1ccccc1Oc1cn[nH]c1-c1ccc(O)cc1O	0	1	-5	nt	-6	nt
O=C(Nc1cccc(Cl)c1)Nc1ccc(Br)cc1F	2	3	-5	1.4	6	91*
Cc1ccc(-c2cc(C(F)(F)F)n3nc(C(=O)Nc4ccon4)cc3n2)cc1C	5	-2	-1	-0.32	7	9
COc1cc(N=c2ssnc2Cl)cc(OC)c1OC	4	-2	10	-0.91	-4	94*
COc1ccccc1-c1cc2nc(C)c(CCC(=O)NCc3ccc(F)cc3)c(C)n2n1	3	-3	3	2.2	-2	31
O=C(O)c1ccc(-n2ccnc2)c([N+](=O)[O-])c1	0	0	3	-0.36	1	8
COc1cc(OC)cc(-c2cc3nc(C)c(CCC(=O)NCc4ccccc4)c(C)n3n2)c1	-8	-2	0	2.1	-6	84*
